Published values gathered from unrelated publications.
Lines come from different studies, so protocols differ.
Target: Tyrosine-protein kinase SYK (SYK, Homo sapiens, UniProt P43405)
Tested at: 1 µM

`O=C(c1ccc(Nc2ncc(Cl)c(-c3cc4ccccc4s3)n2)cc1)N1CCC(N2CCCC2)CC1` gave a remaining binding of 8.6% (binding, competition with immobilised ligand).
With `COc1cnc(Nc2cccc(S(N)(=O)=O)c2)nc1N1CCN(c2ccccc2)CC1` the remaining binding was 86% (binding, competition with immobilised ligand).
For `CCC(=O)N[C@H]1CC[C@@H](C(=O)N(C)c2ccc(-c3nc4ccccc4o3)cc2)C1`, the remaining binding was 100% (cell-free assay, competition with immobilised ligand).
With `Cc1cnn2ncc(-c3ccnc(N(C)C)n3)c2c1` the remaining binding was 100% (binding).
With `Cc1cc(-n2nc(Cc3cc(F)cc(C(F)(F)F)c3)nc2C)ccc1C(N)=O` the remaining binding was 87% (cell-free assay, competition with immobilised ligand).
The remaining binding of `N[C@H]1CCN(c2nccc(-c3cnn4ncccc34)n2)C1` is reported as 81% (binding).
`COc1ccc2c(c1)O[C@H](c1ccc(OC)c(OC)c1)C[C@@H]2NC(=O)C1(c2ccc3c(c2)OC(F)(F)O3)CC1` gave a remaining binding of 100% (cell-free assay, competition with immobilised ligand).
`CN(CCCC(F)(F)F)c1nccc(-c2cnn3ncccc23)n1` gave a remaining binding of 76% (binding).
`O=C(Nc1cccnn1)N1CCC(=Cc2cccc(Oc3ccc(C(F)(F)F)cn3)c2)CC1` has a remaining binding of 100% (cell-free assay, competition with immobilised ligand).
`CN(C)c1ncc(F)c(-c2cnn3ncccc23)n1` gave a remaining binding of 76% (binding).
`Nc1ncc2c(n1)-c1c([nH]c3ccc(C#CC4CC4)cc13)CCCC2` gave a remaining binding of 100% (binding, competition with immobilised ligand).
For `O=C(NCC1CCOCC1)c1n[nH]cc1NC(=O)c1c(F)cccc1F`, the remaining binding was 100% (binding, competition with immobilised ligand).
For `Cc1cnc(Nc2ccc(C(=O)N3CCC(N4CCCC4)CC3)cc2)nc1-c1cc2ccccc2s1`, the remaining binding was 7.7% (binding, competition with immobilised ligand).
`CCN1CCN(Cc2ccc(C(=O)Nc3ccc(C)c(Oc4ccc5c(c4)CC(=O)N5)c3)cc2C(F)(F)F)CC1` gave a remaining binding of 100% (binding, competition with immobilised ligand).
`CC1CCCN1c1nccc(-c2cnn3ncccc23)n1` (centres unmarked) gave a remaining binding of 100% (binding).
With `Cc1cc(NC(=O)c2cccc(S(F)(F)(F)(F)F)c2)cc(-n2ccn3nc(-c4cccnc4)cc23)c1` the remaining binding was 95.5% (cell-free assay, competition with immobilised ligand).
The remaining binding of `O=C(NCCCN1CCOCC1)c1ccc(Nc2ncc(Cl)c(-c3ccc(Cl)s3)n2)cc1` is reported as 34% (binding, competition with immobilised ligand).
With `CNC(=O)[C@@H]1CC[C@@H](n2c(-c3ccc4cnccc4c3)nc3ccc(C(=O)NCc4cccc(C(N)=O)c4)cc32)C1` the remaining binding was 99% (binding, competition with immobilised ligand).
`C[C@H]1CCN(c2nccc(-c3cnn4ncccc34)n2)C1` has a remaining binding of 82% (binding).
The remaining binding of `CO[C@H]1CC[C@H](CNc2ccc(S(=O)(=O)NC(=O)c3ccc(N4CCN(CC5=C(c6ccc(Cl)cc6)CC(C)(C)CC5)CC4)cc3Oc3cnc4[nH]ccc4c3)cc2[N+](=O)[O-])CC1` is reported as 62% (cell-free assay, competition with immobilised ligand).
